UPR XBP1 act = activators of adaptive arm of unfolded protein response (XBP1); CHO-XBP1 luciferase reporter, IRE1-XBP1 UPR activation, luminescence; percent of tunicamycin response, DMSO as zero; activation, % at 20 µM; 0.33% of 330,000 active; AID 463104;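 active means versus positive control, 20 µM dose yields 30% or more activation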
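incubation = overnight seeding at 37 °C, 6 h compound treatment at 37 °C | assay system = CHO-XBP1 cells stably carrying IRE1-XBP1-driven luciferase reporter | input = 1000 cells per well | detection = luciferase luminescence | dosing = single point, 20 µM final compound, 1% DMSO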
TLR9-MyD88 block = blocks human TLR9 binding to MyD88; inhibition, % at 4.98 µM; CHO BLA complementation TLR9-MyD88, CCF4 FRET ratio; 0.21% of 340,000 active;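 active means inhibition above the mean over all tested compounds plus 3 SD, cut at about 21% in these data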
TLR4-MyD88 BLA = TLR4-MyD88 interaction inhibition in cells. HeLa CL3-4 TLR4/MyD88 BLA complementation, FRET ratio. inhibition, % at 8.4 µM. 0.18% of 200,000 active; in the data active means inhibition above about 25%
NOD2 RIPK2 PPI = inhibitors of human NOD2-RIPK2 interaction; inhibition, % at 4.98 µM; O43353; 0.38% of 360,000 active; CHO BLA complementation NOD2-RIPK2, CCF4 ratio; in the data active means inhibition above about 21%
CHOP inhibitor = inhibitors of CHOP induction in ER stress response; 3.8% of 220,000 active; CHO-K1 CHOP-promoter luciferase, tunicamycin-induced, 15-18 h; inhibition, % at 10 µM; AID 2732;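 active means compounds that reduced the stress-induced luciferase reporter signal by more than about 70% of percent inhibition, limit read from the data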
CHOP UPR activ = apoptotic UPR (CHOP) activation | CHO-CHOP luciferase reporter, luminescence; percent of tunicamycin response over DMSO baseline | activation, % at 10 µM | 0.34% of 330,000 active;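 active means at 10 µM dose, activation of 40% or more, normalized to positive control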
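System: CHO-CHOP luciferase reporter cell line; amount: 500 cells/well; buffer or medium: F12 medium containing 10% fetal bovine serum; incubation: 6 h compound exposure at 37 °C after overnight seeding; measured by: luciferase luminescence after 10 min with Steady-Glo reagent; evaluation: % reporter activation, DMSO baseline versus tunicamycin full activation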
A number is an active result; 0 = inactive; - = no result given. Shown is part of a subset that was picked to be rich in hits.

SMILES	UPR XBP1 act	TLR9-MyD88 block	TLR4-MyD88 BLA	NOD2 RIPK2 PPI	CHOP inhibitor	CHOP UPR activ
CC(C)COP(=O)(OCC(C)C)C(Nc1ccccc1)c1ccc2c(c1)OCO2 (stereo not given)	0	0	0	0	76	0
COc1ccc(-c2cc(C(=O)NCc3ccco3)c3ccccc3n2)cc1	0	0	-	0	-	0
Cc1cc2nc(C(C)(C)C)c(Cc3ccsc3)n2c(C)c1Br	-	-	-	0	-	-
COc1cc(NC(=O)c2ccno2)cc(C(=O)Nc2cccc(C(F)(F)F)c2)c1	0	0	-	0	0	0
CNS(=O)(=O)c1ccc(CNC[C@H]2O[C@@H](n3cc(C)c(=O)[nH]c3=O)C[C@@H]2O)cc1	-	0	-	0	-	-
O=C(Nc1ccncc1)C1COc2ccccc2O1 (stereo not given)	0	0	0	0	0	0
CCN1CCN(Cc2ccc(NC(=O)c3cc(NC(=O)c4cc(-c5ccc(OC)cc5)n[nH]4)cc(OC)c3)cc2C(F)(F)F)CC1	0	0	-	0	87.2	0
CC(C)OC(=O)CSc1nc(Cc2ccccc2)nc2ccccc12	0	0	0	0	75.5	0
CC(C)NC(=O)c1csc([C@@H]2O[C@H](CO)[C@H](O)[C@H](O)[C@H]2O)n1	-	-	-	0	-	-
Cc1ccc(-c2ccc(=O)n(Cc3ccc(F)cc3)n2)cc1	0	0	-	0	-	0
CCOc1cc(/C=N/N=C(N)N)ccc1OCc1ccc(Cl)cc1	-	0	0	0	108	-
O=C(NCCCN1CCC(Cc2ccccc2)CC1)c1ccc(CS(=O)c2ccccc2Cl)o1 (stereo not given)	-	0	-	0	-	-
COC(=O)c1ccc(Oc2nc(N3CCCCC3)nc(N3CCOCC3)n2)cc1	0	0	0	0	70.5	0
COc1ccc(/C=N/NC(=S)Nc2ccccc2)cc1COc1cccc(C)c1C	0	0	-	0	91	0
O=C(CCCN1C(=O)/C(=C/c2ccccc2Cl)SC1=S)NNC(=O)c1cccnc1	0	0	-	0	0	0
COc1cc(OC)cc(-c2cc3nc(C)c(CCC(=O)O)c(C)n3n2)c1	-	0	0	0	95	-
O=C(Nc1ccccc1)Nc1ncc([N+](=O)[O-])s1	0	0	0	0	86	0
COc1ccc(C(=O)c2ccccc2)c2c(O)ccc(C(=O)c3ccccc3)c12	0	0	0	0	85.9	0
COc1ccccc1N=Cc1c(C)c(C#N)c2[nH]c3ccccc3n2c1=O	0	0	0	0	84	0
Cc1cc(Nc2ccccc2)nn1C(=O)c1ccc(Cl)cc1	0	0	0	0	77.1	0
Cc1ccc2oc(C(F)(F)C(F)F)cc(=O)c2c1	0	0	-	0	0	0
CC1=C(C(=O)N(C)C)CC(CC(=O)NC2CCCCC2)C(=O)N1Cc1ccccc1 (stereo not given)	-	0	-	0	-	-
Cc1ccc(-c2nc3ccccc3o2)cc1NC(=O)c1ccc2c(c1)OCO2	0	0	0	0	86.6	0
Cn1cc(CNC(=O)c2cc(-c3ccccc3)nc3ccc(Br)cc23)cn1	0	0	0	0	0	0
NNC(=O)c1ccc(CSc2cccc3cccnc23)cc1	0	0	0	0	0	0
SMILES	UPR XBP1 act	TLR9-MyD88 block	TLR4-MyD88 BLA	NOD2 RIPK2 PPI	CHOP inhibitor	CHOP UPR activ
Cc1ccc(-c2nc(CSCC(=O)NCCN3CCN(Cc4ccccc4)CC3)c(C)o2)cc1	0	0	0	0	75	0
O=c1[nH]c(CN2CCN(Cc3ccccc3)CC2)nc2scc(-c3ccccc3)c12	0	0	-	0	0	0
COc1ccc(/C=N/n2cnc3c([nH]c4ccc(F)cc43)c2=O)cc1CSc1ccccn1	0	0	-	0	80	0
Cc1cccnc1NC(=O)Nc1cccc(F)c1	-	0	-	0	-	-
COc1ccc(-c2csc(C(O)c3ccc(F)cc3)n2)cc1OC (stereo not given)	-	-	-	0	-	-
Cc1cc(NC(=O)CCCN2C(=O)/C(=C\c3cccs3)SC2=S)no1	0	0	0	0	70	0
CC(O)CNc1nc2c(c(=O)n(Cc3ccc(Cl)c(Cl)c3)c(=O)n2C)n1C (stereo not given)	0	0	-	0	77.8	0
NC(Cc1ccc(F)cc1)c1csc(Nc2ccc(C(F)(F)F)cn2)n1 (stereo not given)	-	-	-	0	-	-
Cc1nnc2c3ccccc3ccn12	-	0	-	0	-	-
O=C(COC(=O)Cc1ccccc1F)NCc1ccccc1Cl	-	0	-	0	-	-
O=S(=O)(c1ccc2c(c1)OCCO2)N1CCC(n2nnc3cc(C(F)(F)F)ccc32)CC1	0	0	0	0	70	0
CC(=O)NC1=NC(=O)/C(=C/c2cn(C(C)=O)nc2-c2ccccc2)S1	0	0	0	0	73	0
COc1ccc(C(=O)NCc2nnc(SCC(=O)Nc3ccccc3OC)n2C)cc1	0	0	0	0	0	0
CCc1ccc2c(c1)C1(C(=O)N2)N2CCCC2C(C(=O)c2ccc3ccccc3c2)C12C(=O)Nc1ccccc12 (stereo not given)	0	0	0	0	106	0
CC(=O)OCC(=O)C1(O)CCC2C3CCC4CC(O)CCC4(C)C3C(=O)CC21C (stereo not given)	-	-	-	0	-	-
N#Cc1c(-c2ccccc2)nc(-c2ccccc2)nc1N1CCOCC1	0	0	0	0	0	0
CCCNC(=O)N[C@H]1CC[C@@H](CCn2cc(-c3cccc(F)c3)nn2)O[C@@H]1CO	-	-	-	0	-	-
Clc1ccc(CSc2nnc(-c3ccccn3)n2Cc2ccco2)c(Cl)c1	0	0	0	0	82	0
Cc1cccc(N2CCN(C(=O)Cn3sc4nc(C)cc(C)c4c3=O)CC2C)c1 (stereo not given)	0	0	0	23	99	0
CC1Cc2[nH]c(=S)[nH]c(=O)c2C(C)O1 (stereo not given)	-	-	-	0	-	-
O=C(Nc1ccccc1)c1ccccc1NS(=O)(=O)c1ccc(Cl)s1	0	0	0	0	0	0

From PubChem BioAssay
